ChEMBL document CHEMBL1795205, “The new 5- or 6-azapyrimidine and cyanuric acid derivatives of l-ascorbic acid bearing the free C-5 hydroxy or C-4 amino group at the ethylenic spacer: CD-spectral absolute configuration determination and biological activity evaluations” (Eur J Med Chem, 2011)

Assays:
HeLa [1] = test: Induction of cell cycle arrest in human HeLa cells assessed as accumulation at G1 phase at 5 uM after 24 hrs by flow cytometry relative to control; assay type: functional
Outline: (§1)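 Cells were seeded at 3×10⁵ per well in 6-well plates and treated after overnight incubation for 24 and 48 h. They were trypsinized, washed three times in PBS, fixed in cold ethanol and stored at −20 °C. Pellets were washed twice in PBS and treated with RNase A at 37 °C for 15 min, then stained with PI for 30 min in the dark. DNA content was measured by flow cytometry.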

MCF7 [2] = test: Induction of cell cycle arrest in human MCF7 cells assessed as accumulation at S phase at 10 uM after 48 hrs by flow cytometry (reference value: 40.9 +/- 5.7%); assay type: functional; outline: as §1
HeLa [3] = test: Induction of cell cycle arrest in human HeLa cells assessed as accumulation at G1 phase at 10 uM after 24 hrs by flow cytometry (reference value: 44.8 +/- 11.2%); assay type: functional; outline: as §1
HeLa [4] = test: Induction of cell cycle arrest in human HeLa cells assessed as accumulation at G2/M phase at 10 uM after 24 hrs by flow cytometry (reference value: 10.9 +/- 2.6%); assay type: functional; outline: as §1
MCF7 [5] = test: Induction of cell cycle arrest in human MCF7 cells assessed as accumulation at S phase at 5 uM after 24 hrs by flow cytometry (reference value: 33.4 +/- 0.4%); assay type: functional; outline: as §1
MCF7 [6] = test: Induction of cell cycle arrest in human MCF7 cells assessed as accumulation at subG1 phase at 5 uM after 48 hrs by flow cytometry (reference value: 0.51 +/- 0.01%); assay type: functional; outline: as §1
HeLa [7] = test: Induction of cell cycle arrest in human HeLa cells assessed as accumulation at S phase at 10 uM after 24 hrs by flow cytometry (reference value: 44.4 +/- 8.7%); assay type: functional; outline: as §1
HeLa [8] = test: Induction of cell cycle arrest in human HeLa cells assessed as accumulation at S phase at 10 uM after 48 hrs by flow cytometry (reference value: 40.6 +/- 0.1%); assay type: functional; outline: as §1
HeLa [9] = test: Induction of cell cycle arrest in human HeLa cells assessed as accumulation at G2/M phase at 10 uM after 48 hrs by flow cytometry (reference value: 3.25 +/- 0.1%); assay type: functional; outline: as §1
HepG2 = test: Cytostatic activity against human HepG2 cells assessed as inhibition of cell proliferation after 72 hrs by MTT assay; assay type: functional, cell-based; settings: HepG2, 72 h
Outline: (§2)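 Monolayer cells grown in DMEM with 10% FBS were seeded on day 0 at 3000–6000 cells/well, set by each line's doubling time. Agents were added the next step in five 10-fold dilutions (0.01–100) for 72 h, with DMSO ≤0.1% and a solvent control. MTT absorbance was converted to percentage growth versus untreated wells on the same plate. Where all PGs exceeded 50, the top concentration was reported as ">". ANOVA/Tukey, p<0.05.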

HeLa [10] = test: Induction of cell cycle arrest in human HeLa cells assessed as accumulation at subG1 phase at 10 uM after 24 hrs by flow cytometry (reference value: 0.49 +/- 0.2%); assay type: functional; outline: as §1
MCF7 [11] = test: Induction of cell cycle arrest in human MCF7 cells assessed as accumulation at G1 phase at 5 uM after 24 hrs by flow cytometry (reference value: 50.7 +/- 3.1%); assay type: functional; outline: as §1
MCF7 [12] = test: Induction of cell cycle arrest in human MCF7 cells assessed as accumulation at G2/M phase at 5 uM after 48 hrs by flow cytometry (reference value: 6.82 +/- 0.3%); assay type: functional; outline: as §1
SW-620 = test: Cytostatic activity against human SW620 cells assessed as inhibition of cell proliferation after 72 hrs by MTT assay; assay type: functional, cell-based; settings: SW-620, 72 h; outline: as §2
MCF7 [13] = test: Induction of cell cycle arrest in human MCF7 cells assessed as accumulation at S phase at 5 uM after 48 hrs by flow cytometry (reference value: 40.9 +/- 5.7%); assay type: functional; outline: as §1
HeLa [14] = test: Induction of cell cycle arrest in human HeLa cells assessed as accumulation at subG1 phase at 10 uM after 48 hrs by flow cytometry (reference value: 0.16 +/- 0.01%); assay type: functional; outline: as §1
MIA PaCa-2 = test: Cytostatic activity against human MIAPaCa2 cells assessed as inhibition of cell proliferation after 72 hrs by MTT assay; assay type: functional, cell-based; settings: MIA PaCa-2, 72 h; outline: as §2
MCF7 [15] = test: Induction of cell cycle arrest in human MCF7 cells assessed as accumulation at G2/M phase at 10 uM after 24 hrs by flow cytometry (reference value: 15.9 +/- 2.7%); assay type: functional; outline: as §1
HeLa [16] = test: Induction of cell cycle arrest in human HeLa cells assessed as accumulation at S phase at 5 uM after 48 hrs by flow cytometry relative to control; assay type: functional; outline: as §1
HeLa [17] = test: Induction of cell cycle arrest in human HeLa cells assessed as accumulation at G1 phase at 10 uM after 48 hrs by flow cytometry (reference value: 56.1 +/- 0.1%); assay type: functional; outline: as §1
HeLa [18] = test: Induction of cell cycle arrest in human HeLa cells assessed as accumulation at subG1 phase at 5 uM after 48 hrs by flow cytometry relative to control; assay type: functional; outline: as §1
MCF7 [19] = test: Induction of cell cycle arrest in human MCF7 cells assessed as accumulation at subG1 phase at 5 uM after 24 hrs by flow cytometry (reference value: 0.68 +/- 0.4%); assay type: functional; outline: as §1
MCF7 [20] = test: Induction of cell cycle arrest in human MCF7 cells assessed as accumulation at G1 phase at 10 uM after 24 hrs by flow cytometry (reference value: 50.7 +/- 3.1%); assay type: functional; outline: as §1
MCF7 [21] = test: Induction of cell cycle arrest in human MCF7 cells assessed as accumulation at subG1 phase at 10 uM after 48 hrs by flow cytometry (reference value: 0.51 +/- 0.01%); assay type: functional; outline: as §1
HeLa [22] = test: Induction of cell cycle arrest in human HeLa cells assessed as accumulation at G2/M phase at 5 uM after 24 hrs by flow cytometry relative to control; assay type: functional; outline: as §1
MCF7 [23] = test: Induction of cell cycle arrest in human MCF7 cells assessed as accumulation at G2/M phase at 10 uM after 48 hrs by flow cytometry (reference value: 6.82 +/- 0.3%); assay type: functional; outline: as §1
HeLa [24] = test: Induction of cell cycle arrest in human HeLa cells assessed as accumulation at G2/M phase at 5 uM after 48 hrs by flow cytometry relative to control; assay type: functional; outline: as §1
MCF7 [25] = test: Induction of cell cycle arrest in human MCF7 cells assessed as accumulation at G1 phase at 10 uM after 48 hrs by flow cytometry (reference value: 52.3 +/- 6.1%); assay type: functional; outline: as §1
MCF7 [26] = test: Induction of cell cycle arrest in human MCF7 cells assessed as accumulation at G2/M phase at 5 uM after 24 hrs by flow cytometry (reference value: 15.9 +/- 2.7%); assay type: functional; outline: as §1
HeLa [27] = test: Induction of cell cycle arrest in human HeLa cells assessed as accumulation at S phase at 5 uM after 24 hrs by flow cytometry relative to control; assay type: functional; outline: as §1
MCF7 [28] = test: Cytostatic activity against human MCF7 cells assessed as inhibition of cell proliferation after 72 hrs by MTT assay; assay type: functional, cell-based; settings: MCF7, 72 h; outline: as §2
MCF7 [29] = test: Induction of cell cycle arrest in human MCF7 cells assessed as accumulation at S phase at 10 uM after 24 hrs by flow cytometry (reference value: 33.4 +/- 0.4%); assay type: functional; outline: as §1
WI-38 = test: Cytotoxicity against human WI38 cells assessed as inhibition of cell proliferation after 72 hrs by MTT assay; assay type: cell-based; settings: WI-38, 72 h; outline: as §2
HeLa [30] = test: Induction of cell cycle arrest in human HeLa cells assessed as accumulation at G1 phase at 5 uM after 48 hrs by flow cytometry relative to control; assay type: functional; outline: as §1
HeLa [31] = test: Cytostatic activity against human HeLa cells assessed as inhibition of cell proliferation after 72 hrs by MTT assay; assay type: functional, cell-based; outline: as §2
MCF7 [32] = test: Induction of cell cycle arrest in human MCF7 cells assessed as accumulation at subG1 phase at 10 uM after 24 hrs by flow cytometry (reference value: 0.68 +/- 0.4%); assay type: functional; outline: as §1
HeLa [33] = test: Induction of cell cycle arrest in human HeLa cells assessed as accumulation at subG1 phase at 5 uM after 24 hrs by flow cytometry relative to control; assay type: functional; outline: as §1
MCF7 [34] = test: Induction of cell cycle arrest in human MCF7 cells assessed as accumulation at G1 phase at 5 uM after 48 hrs by flow cytometry (reference value: 52.3 +/- 6.1%); assay type: functional; outline: as §1

O=C1O/C(=C\Cn2ccc(NC(=O)c3ccccc3)nc2=O)C(OCc2ccccc2)=C1OCc1ccccc1
Activity (HeLa [1]): 47.1%
Activity (MCF7 [2]): 38%
Activity (HeLa [3]): 37.9%
Activity (HeLa [4]): 8.45%
Activity (MCF7 [5]): 28.3%
Activity (MCF7 [6]): 0.37%
Activity (HeLa [7]): 53.7%
Activity (HeLa [8]): 39.5%
Activity (HeLa [9]): 8.3%
IC50 (HepG2): 1.98 µM
Activity (HeLa [10]): 0.2%
Activity (MCF7 [11]): 57.9%
Activity (MCF7 [12]): 13.9%
IC50 (SW-620): > 100 µM
Activity (MCF7 [13]): 35.6%
Activity (HeLa [14]): 0.56%
IC50 (MIA PaCa-2): 24.2 µM
Activity (MCF7 [15]): 6.54%
Activity (HeLa [16]): 36.5%
Activity (HeLa [17]): 52.3%
Activity (HeLa [18]): 0.27%
Activity (MCF7 [19]): 0.42%
Activity (MCF7 [20]): 54.3%
Activity (MCF7 [21]): 0.32%
Activity (HeLa [22]): 13.1%
Activity (MCF7 [23]): 5.52%
Activity (HeLa [24]): 2.8%
Activity (MCF7 [25]): 56.6%
Activity (MCF7 [26]): 13.8%
Activity (HeLa [27]): 39.9%
IC50 (MCF7 [28]): 2.03 µM
Activity (MCF7 [29]): 39.2%
IC50 (WI-38): 8.49 µM
Activity (HeLa [30]): 60.8%
IC50 (HeLa [31]): 7.2 µM
Activity (MCF7 [32]): 0.2%
Activity (HeLa [33]): 0.04%
Activity (MCF7 [34]): 50.6%

O=C1O/C(=C\Cn2ncc(=O)[nH]c2=O)C(OCc2ccccc2)=C1OCc1ccccc1
IC50 (HepG2): 41.3 µM
IC50 (SW-620): 36.5 µM
IC50 (MIA PaCa-2): 20.4 µM
IC50 (MCF7 [28]): 3.77 µM
IC50 (WI-38): 24.6 µM
IC50 (HeLa [31]): 45 µM

NC1(CCn2cc(F)c(=O)[nH]c2=O)OC(=O)C(OCc2ccccc2)=C1OCc1ccccc1 (racemic)
IC50 (HepG2): 42.8 µM
IC50 (SW-620): > 100 µM
IC50 (MIA PaCa-2): > 100 µM
IC50 (MCF7 [28]): 20.9 µM
IC50 (WI-38): 36.2 µM
IC50 (HeLa [31]): > 100 µM

O=C1O[C@H]([C@@H](O)Cn2ccc(NC(=O)c3ccccc3)nc2=O)C(OCc2ccccc2)=C1OCc1ccccc1
IC50 (HepG2): 62.2 µM
IC50 (SW-620): > 100 µM
IC50 (MIA PaCa-2): > 100 µM
IC50 (MCF7 [28]): 4.79 µM
IC50 (WI-38): 8.82 µM
IC50 (HeLa [31]): 35.9 µM

Nc1ccn(CCC2(N)OC(=O)C(OCc3ccccc3)=C2OCc2ccccc2)c(=O)n1 (racemic)
IC50 (HepG2): > 100 µM
IC50 (SW-620): > 100 µM
IC50 (MIA PaCa-2): > 100 µM
IC50 (MCF7 [28]): 32 µM
IC50 (WI-38): 88.9 µM
IC50 (HeLa [31]): > 100 µM

Nc1ccn(C[C@H](O)[C@H]2OC(=O)C(OCc3ccccc3)=C2OCc2ccccc2)c(=O)n1
IC50 (HepG2): 44.3 µM
IC50 (SW-620): > 100 µM
IC50 (MIA PaCa-2): > 100 µM
IC50 (MCF7 [28]): 7.34 µM
IC50 (WI-38): 53.9 µM
IC50 (HeLa [31]): > 100 µM

O=C1O/C(=C\Cn2c(=O)[nH]c(=O)[nH]c2=O)C(OCc2ccccc2)=C1OCc1ccccc1
IC50 (HepG2): 44.8 µM
IC50 (SW-620): > 100 µM
IC50 (MIA PaCa-2): 37.9 µM
IC50 (MCF7 [28]): 17.8 µM
IC50 (HeLa [31]): > 100 µM

NC1(CCn2ccc(=O)[nH]c2=O)OC(=O)C(OCc2ccccc2)=C1OCc1ccccc1 (racemic)
IC50 (HepG2): > 100 µM
IC50 (SW-620): > 100 µM
IC50 (MIA PaCa-2): > 100 µM
IC50 (MCF7 [28]): > 100 µM
IC50 (WI-38): > 100 µM
IC50 (HeLa [31]): > 100 µM
